Experimental data: the array DNA melting data of Ke et al. (doi:10.1101/2024.01.08.574731)

What was measured:
[1] = folding enthalpy; higher = less favourable; fluorescence melt of hairpins on a sequencing array, two-state fit; settings: sodium 0.088 M
Procedure, shortened: (§1)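 Hairpins were imaged by Cy3 fluorescence on a sequenced MiSeq flow cell with annealed Cy3 and quencher oligos, in 50 mM Na-HEPES pH 8.0, 25 mM NaCl, in 2.5 °C steps up to 60 °C. Bootstrapped two-state fits of normalised signals gave melting temperature and folding enthalpy. Four replicates were combined by inverse variance, and fitted temperatures were raised by 9.35 °C to match UV melts.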

[2] = melting temperature; fluorescence melt of hairpins on a sequencing array, two-state fit, raised by 9.35 °C to match UV melts; settings: sodium 0.088 M
Procedure, shortened: as §1

Row | Sequence | folding enthalpy [1] [kcal/mol] | Tm [2] [°C]
1 | GATTCGAAAGAATC (((((....))))) | -29.7 | 51.5
2 | GATTCGGAAACGAATC ((((((....)))))) | -32.2 | 58.6
3 | GATTCTGGAAACAGAACC (.(((((....))))).) | -17.6 | 33.6
4 | GATTCTGGAAACAGAATC (((((((....))))))) | -43.9 | 55
5 | GATTGAGGAAACTCAATC (((((((....))))))) | -52.3 | 53.6
6 | GATTGCCGAAAGGCTATC (((.(((....))).))) | -19.1 | 51.4
7 | GATTGCGAAAGCAACATC ((((((....)))..))) | -9.24 | 28.5
8 | GATTGCGAAAGCAGTATC ((((((....)))..))) | -10.9 | 32.1
9 | GATTGCGAAAGCATAATC ((((((....)))..))) | -12.8 | 33.1
10 | GATTGCGAAAGCATGATC ((((((....)))..))) | -11.6 | 36.3
11 | GATTGGCCGAAAGGCATC (((..(((....)))))) | -9.53 | 28.5
12 | GATTGGCGAAAGCCGATC (((.(((....))).))) | -25.8 | 56.8
13 | GATTGGGGAAACCCGATC (((.(((....))).))) | -35 | 48.8
14 | GATTGGGGAAACCTAATC ((((.((....)).)))) | -29.3 | 37.5
15 | GATTGTACGAAAGTAATC (((..(((....)))))) | -18.7 | 28.1
16 | GATTGTGCGAAAGCAATC (((..(((....)))))) | -12.8 | 34
17 | GATTGTGGAAACACAGTC ((.((((....)))).)) | -26.4 | 42.6
18 | GATTTAGGAAACTAGATC (((.(((....))).))) | -27.5 | 28.3
19 | GATTTCCGAAAGGAATC (((.(((....)))))) | -16.4 | 42.9
20 | GATTTCCGAAAGGATATC (((.(((....))).))) | -24.6 | 42
21 | GATTTCGGAAACGAAATC (((((((....))))))) | -41.2 | 58.1
22 | GATTTGCCGAAAGGCATC (((..(((....)))))) | -5.81 | 21.9
23 | GATTTGCGAAAGCACATC (((.(((....))).))) | -19.9 | 43.9

Row | Sequence | folding enthalpy [1] [kcal/mol] | Tm [2] [°C]
24 | GATTTGGGAAACCAAACC (.(((((....))))).) | -19.4 | 34
25 | GATTTGGGAAACCGAATC ((((.((....)).)))) | -31.1 | 44.5
26 | GATTTTGAAAAAAATC ((((((....)))))) | -23.7 | 40.7
27 | GATTTTGGAAACAAGATC (((.(((....))).))) | -22.4 | 33.6
28 | GCAAAAACGAAAGTTTGC (((..(((....)))))) | -26 | 43.2
29 | GCAAAACGAAAGTTTGC (((.(((....)))))) | -30.6 | 50.8
30 | GCAAAAGCGAAAGCTTGC (((..(((....)))))) | -18.3 | 51.4
31 | GCAAAAGGAAACCTTTGC (((((.(....).))))) | -30.4 | 39.6
32 | GCAAAAGGAAACTCTTGC ((((.((....)).)))) | -10.8 | 27.4
33 | GCAAAAGGAAACTTTCGC ((.((((....)))).)) | -20.5 | 31.8
34 | GCAAAAGGAAACTTTTGC (((((((....))))))) | -45 | 56.5
35 | GCAAACGAAAGTTACTGC ((((((....)))..))) | -13.3 | 27.3
36 | GCAAACGAAAGTTATTGC ((((((....)))..))) | -18.5 | 31.7
37 | GCAAAGAAATTTGC (((((....))))) | -19.4 | 38.9
38 | GCAAAGACGAAAGTCTGC (((..(((....)))))) | -15.7 | 50.2
39 | GCAAAGCGAAAGCATAGC ((.(.((....)).).)) | -9.41 | 33.4
40 | GCAAAGCGAAAGCATCGC ((.(.((....)).).)) | -10.8 | 35.4
41 | GCAAAGCGAAAGCTCCGC ((..(((....)))..)) | -11.4 | 29
42 | GCAAAGCGAAAGCTCTGC (((.(((....))).))) | -31.1 | 47
43 | GCAAAGCGAAAGCTGTGC (((.(((....))).))) | -41.6 | 54.4
44 | GCAAAGCGAAAGCTTGGC ((.((((....)))).)) | -38.7 | 62.9
45 | GCAAAGGCGAAAGCCTGC (((..(((....)))))) | -14.9 | 54.6
